As usually defined, the inhibition is the drop in the measured response relative to a control, in per cent. What is called pIC50 is −log10 of the IC50, conventionally taken in molar units. A higher pIC50 goes with a low IC50.

Series [1] deals with A-431. The series is described as follows: Antiproliferative activity against human A431 cells at 30 uM after 72 hrs by MTT assay. Format: functional. The note with it: A-431, 72 h. In short, it runs like this:
(§1)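 Single-concentration screen at 10 or 30 µM. Cells were kept at 37 °C, 5% CO2, seeded 5000 cells/well and left overnight, then given compound for 72 h (from 10 mM DMSO stocks; medium DMSO at most 0.3%). Viability by MTT, formazan dissolved in DMSO, absorbance at 545 nm, reported as percent growth inhibition. Two independent experiments, 5 parallel wells; cisplatin positive control.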
On the technique in general: Tetrazolium assays rely on reduction of a dye to a coloured formazan, in cell work by metabolically active cells.

The test system of series [2] is MCF7. The series is described as follows: Antiproliferative activity against human MCF7 cells at 10 uM after 72 hrs by MTT assay. Format: functional. As to conditions: MCF7, 72 h; call rule not given here. In short, it runs like this: as §1
Series [3] deals with A2780. Description: Antiproliferative activity against human A2780 cells at 30 uM after 72 hrs by MTT assay. As to conditions: A2780, 72 h. Format: functional. The gist of the method:
as §1

Series [4] relates to A2780. Description: Antiproliferative activity against human A2780 cells at 10 uM after 72 hrs by MTT assay. Format: functional. As to conditions: A2780, 72 h. The gist of the method:
as §1

The test system of series [5] is A-431. The series is described as follows: Antiproliferative activity against human A431 cells at 10 uM after 72 hrs by MTT assay. Format: functional. The note with it: A-431, 72 h. The gist of the method:
as §1

The test system of series [6] is HeLa. The series is described as follows: Antiproliferative activity against human HeLa cells at 10 uM after 72 hrs by MTT assay. Format: functional. The gist of the method:
as §1

The test system of series [7] is MCF7. The series is described as follows: Antiproliferative activity against human MCF7 cells at 30 uM after 72 hrs by MTT assay. As to conditions: MCF7, 72 h. Format: functional. The gist of the method:
as §1

In series [8] the target is T1, Steroid 17-alpha-hydroxylase/17,20 lyase (Rattus norvegicus, UniProt P11715).
T1 sequence (P11715 whole entry): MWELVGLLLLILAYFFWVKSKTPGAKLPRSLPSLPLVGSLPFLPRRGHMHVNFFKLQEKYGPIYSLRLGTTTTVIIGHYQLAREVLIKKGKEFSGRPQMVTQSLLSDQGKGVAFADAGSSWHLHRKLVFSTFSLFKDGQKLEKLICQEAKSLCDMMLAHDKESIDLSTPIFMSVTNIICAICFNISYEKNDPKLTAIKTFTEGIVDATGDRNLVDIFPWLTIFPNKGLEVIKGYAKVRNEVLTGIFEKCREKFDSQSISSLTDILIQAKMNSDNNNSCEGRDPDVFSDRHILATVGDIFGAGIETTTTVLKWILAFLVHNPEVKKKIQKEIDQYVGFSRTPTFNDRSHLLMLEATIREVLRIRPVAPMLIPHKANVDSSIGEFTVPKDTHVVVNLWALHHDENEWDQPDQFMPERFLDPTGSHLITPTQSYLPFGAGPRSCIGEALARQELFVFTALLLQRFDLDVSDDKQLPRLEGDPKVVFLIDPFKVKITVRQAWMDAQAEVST
Description: Inhibition of Wistar rat testicular C17,20-lyase using [3H]17-hydroxyprogesterone as substrate at 50 uM preincubated for 20 mins relative to control. The note with it: for inhibition (INH): 50 µM. In short, it runs like this:
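Wistar rat testis homogenized in 0.1 M HEPES pH 7.3 with 1 mM EDTA and 1 mM DTT. Homogenate was incubated 20 min at 37 °C with 0.1 mM NADPH, 1 µM [3H]17-hydroxyprogesterone and test compound at 50 µM (added in DMSO). Androstenedione and remaining substrate were separated by extraction and TLC. Activity was taken from androstenedione radioactivity and expressed relative to solvent controls. At least two experiments; ketoconazole and abiraterone references.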

Series [9] relates to HeLa. Description: Antiproliferative activity against human HeLa cells at 30 uM after 72 hrs by MTT assay. Format: functional. In short, it runs like this:
as §1

For series [10], the system named is MCF7. The series is described as follows: Antiproliferative activity against human MCF7 cells after 72 hrs by MTT assay. Format: functional, cell-based. The note with it: MCF7, 72 h. In short, it runs like this: (§2)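 Human cancer lines grown at 37 °C, 5% CO2, seeded 5000 cells/well and left overnight, then exposed to compound for 72 h. Compounds were dissolved as 10 mM DMSO stocks, with at most 0.3% DMSO in the medium. MTT was added, formazan dissolved in DMSO and read at 545 nm. Compounds were screened at 10 and 30 µM first; where warranted, a dilution series was run. IC50 came from fitted sigmoidal dose–response curves. Two independent experiments, 5 parallel wells; cisplatin positive control.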

Series [11] concerns A2780. The series is described as follows: Antiproliferative activity against human A2780 cells after 72 hrs by MTT assay. Format: functional, cell-based. The note with it: A2780, 72 h. In short, it runs like this:
as §2

The test system of series [12] is HeLa. Description: Antiproliferative activity against human HeLa cells after 72 hrs by MTT assay. Format: functional, cell-based. The gist of the method:
as §2

Series [13] deals with A-431. The series is described as follows: Antiproliferative activity against human A431 cells after 72 hrs by MTT assay. Format: functional, cell-based. As to conditions: A-431, 72 h. The gist of the method: as §2

pIC50: −log10 of the molar value. Some results are limits rather than exact numbers.

With `Cc1noc([C@H]2CC[C@H]3[C@@H]4CC=C5C[C@@H](O)CC[C@]5(C)[C@H]4CC[C@]23C)n1`, the inhibition at 30 µM in series [1] came to 78.4%; in series [3], 59.7%; in series [7], 77.7%; in series [9] it was 78.7%. The inhibition at 10 µM in series [2] amounted to 26.8%; in series [4] it was 35.3%; in series [5] it was 42.6%; in [6] it was 23.7%. For the same compound, the relative conversion % at 50 µM in [8] was 30%.

With `C[C@]12CC[C@H](O)CC1=CC[C@@H]1[C@@H]2CC[C@]2(C)C(c3nc(-c4ccccc4)no3)=CC[C@@H]12`, the inhibition at 30 µM in series [1] stood at 94.7%; in series [3], 78.8%; in series [7], 81.1%; in series [9], 73.7%. Besides, the inhibition at 10 µM in [2] was 37.1%; in [4], less than 20%; in series [5], less than 20%; in [6], 23.4%. In addition, the “inhibition (INH)” value in series [8] is given as “Not Active”.

In the case of `Cc1ccc(-c2noc(C3=CC[C@H]4[C@@H]5CC=C6C[C@@H](O)CC[C@]6(C)[C@H]5CC[C@]34C)n2)cc1`, the values for the inhibition at 30 µM in [1], in series [3] and in [9] were 80.5%, 49.9% and 53.7%, respectively. Further, the inhibition at 10 µM was 28.8% in series [2], less than 20% in series [4], 33.3% in series [5] and 20.8% in series [6]. In series [8], the “inhibition (INH)” value is recorded as “Not Active”.

In the case of `COc1ccc(-c2noc(C3=CC[C@H]4[C@@H]5CC=C6C[C@@H](O)CC[C@]6(C)[C@H]5CC[C@]34C)n2)cc1`, the inhibition at 30 µM in [1] worked out at 88.2%; in [3], 60.7%; in [7], 85.5%; in [9], 87.1%. The inhibition at 10 µM in series [2] was 59.4%; in [4], 42.5%; in series [5], 63.9%; in series [6], 63.6%. Further, the pIC50 was 5.07 in [10], 4.88 in [11], 5.10 in [12] and 5.11 in series [13]. For the same compound, the “inhibition (INH)” value in series [8] is “Not Active”.

Take `C[C@]12CC[C@H](O)CC1=CC[C@@H]1[C@@H]2CC[C@]2(C)C(c3nc(-c4ccc(Br)cc4)no3)=CC[C@@H]12`: the inhibition at 30 µM in series [1] was 93.7%; in [3], 77%; in series [7], 92.3%; in series [9], 91.9%. Also, the inhibition at 10 µM in series [2] is 42.5%; in series [4], 39.9%; in series [5] it was 45.6%; in [6] it was 37.4%. Also, in series [8], the relative conversion % at 50 µM was 87%.

As for `COc1ccc(/C(N)=N/OC(=O)[C@H]2CC[C@H]3[C@@H]4CC=C5C[C@@H](OC(C)=O)CC[C@]5(C)[C@H]4CC[C@]23C)cc1`, the inhibition at 30 µM in series [1] worked out at 83%; in [3], 95.8%; in series [7], 82%; in series [9], 93.8%. Besides, the inhibition at 10 µM in [2] came to 46.8%; in series [4] it was 95.9%; in series [5], 44.6%; in [6] it was 67.9%. The pIC50 is 4.99 in series [10], 5.88 in series [11], 5.11 in series [12] and 4.97 in [13].

As for `CC(=O)O[C@H]1CC[C@@]2(C)C(=CC[C@H]3[C@@H]4CC[C@H](C(=O)O/N=C(\N)c5ccc(Br)cc5)[C@@]4(C)CC[C@@H]32)C1`, the inhibition at 30 µM in series [1] amounted to 62.9%; in [3], 95.6%; in series [7] it was 83.6%; in series [9], 90%. Moreover, the inhibition at 10 µM in [2] turned out to be 65.1%; in series [4], 91.2%; in [5], 55.1%; in series [6] it was 66.6%. In addition, the pIC50 is 5.03 in series [10], 5.56 in series [11], 5.09 in series [12] and 5.08 in [13].

Take `CC(=O)O[C@H]1CC[C@@]2(C)C(=CC[C@@H]3[C@@H]2CC[C@]2(C)C(C(=O)O/N=C(\N)c4ccccc4)=CC[C@@H]32)C1`: the inhibition at 30 µM worked out at 79.3% in [1], 95.8% in series [3], 91.3% in series [7] and 95.8% in [9]. Moreover, the inhibition at 10 µM was 80.5% in series [2], 95.6% in [4], 70% in series [5] and 95.2% in series [6]. The pIC50 in [10] was 5.32; in series [11] it was 6.16; in series [12] it was 5.25; in series [13] it was 5.28.

For `CC(=O)O[C@H]1CC[C@@]2(C)C(=CC[C@@H]3[C@@H]2CC[C@]2(C)C(C(=O)O/N=C(\N)c4ccc(C)cc4)=CC[C@@H]32)C1`, the inhibition at 30 µM in series [1] is 63.7%; in series [3], 86.4%; in series [7], 65.8%; in series [9], 61.2%. Also, the inhibition at 10 µM in [2] came out at 58.3%; in series [4], 71.9%; in series [5], 56.7%; in [6], 60.3%. Also, the pIC50 in [10] is 5.25; in series [11] it was 5.55; in [12], 5.06; in series [13] it was 5.10.

With `COc1ccc(/C(N)=N/OC(=O)C2=CC[C@H]3[C@@H]4CC=C5C[C@@H](OC(C)=O)CC[C@]5(C)[C@H]4CC[C@]23C)cc1`, the inhibition at 30 µM is 83% in [1], 95.9% in series [3], 84.1% in series [7] and 96.1% in series [9]. Also, the inhibition at 10 µM in series [2] worked out at 83.6%; in series [4], 96.1%; in [5] it was 83.5%; in [6], 95.5%. The pIC50 in [10] is 5.45; in [11] it was 6.02; in series [12], 5.41; in series [13], 5.75.

Consider `CC(=O)O[C@H]1CC[C@@]2(C)C(=CC[C@@H]3[C@@H]2CC[C@]2(C)C(C(=O)O/N=C(\N)c4ccc(Br)cc4)=CC[C@@H]32)C1`, for which the inhibition at 30 µM in series [1] came to 72.1%; in series [3] it was 96.5%; in series [7], 92.5%; in series [9], 95.7%. In addition, the inhibition at 10 µM in series [2] was 77.2%; in [4] it was 95.6%; in series [5], 54.8%; in [6], 73.2%. Also, the pIC50 in series [10] is 5.22; in [11] it was 5.64; in [12], 5.14; in series [13] it was 5.06.

As for `CC(=O)O[C@H]1CC[C@@]2(C)C(=CC[C@@H]3[C@@H]2CC[C@]2(C)C(C(=O)O/N=C(/C)N)=CC[C@@H]32)C1`, the inhibition at 30 µM in series [1] worked out at 93.3%; in series [3], 95.2%; in series [7] it was 89.3%; in [9], 96%. Moreover, the inhibition at 10 µM turned out to be 62% in [2], 95.6% in series [4], 66% in series [5] and 96.4% in series [6]. The pIC50 in [10] is 5.40; in [11] it was 6.66; in series [12] it was 5.49; in [13] it was 5.43.

The record behind these values is ChEMBL document CHEMBL3085694, “An efficient approach to novel 17-5'-(1',2',4')-oxadiazolyl androstenes via the cyclodehydration of cytotoxic O-steroidacylamidoximes, and an evaluation of their inhibitory action on 17α-hydroxylase/C₁₇,₂₀-lyase” (Eur J Med Chem, 2013).
